One series concerns Influenza A virus. The experiment in a line: Antiviral activity against Influenza A virus (A/Puerto Rico/8/34(H1N1)) infected in MDCK cells assessed as reduction in virus titer pretreated with cells for 1 hr followed by viral infection for 1 hr and subsequent unbound virion washout measured after 24 to 48 hrs by hemagglutination test. The class given is functional, organism-based, A/Puerto Rico/8/1934(H1N1). Put shortly: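 MDCK cells pre-incubated 1 h at 36 °C with compound in MEM containing 1 μg mL−1 trypsin, then infected with A/Puerto Rico/8/34 (H1N1), moi 0.01, for 1 h. Unbound virus washed off, then 24 h at 36 °C, 5% CO2. Supernatant titre read by hemagglutination after 48 h passage in MDCK, as % of untreated control. Triplicate wells; IC50 calculated.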

Series [1] in a line: Selectivity index, ratio of CC50 for MDCK cells to IC50 for Influenza A virus (A/Puerto Rico/8/34(H1N1)) infected in MDCK cells. In kind it is toxicity, cell-based. Conditions: dog, read-out: Ratio CC50/IC50; call rule not given here.
Series [2] is described as follows: Selectivity index, ratio of CC50 for African green monkey Vero cells to IC50 for Vaccinia virus Copenhagen infected in African green monkey Vero cells. The class given is toxicity. Particulars: read-out: Ratio CC50/IC50.
A further series deals with Vaccinia virus. The series is described as follows: Antiviral activity against Vaccinia virus Copenhagen infected in African green monkey Vero cells assessed as inhibition of viral replication after 4 days by neural red dye-based spectrophotometric method. In kind it is functional, organism-based, Orthopoxvirus vaccinia.
Series [3] is described as follows: Cytotoxicity against MDCK cells assessed as reduction in cell viability after 48 hrs by MTT assay. The class given is cell-based, Canis lupus familiaris. Particulars: dog. The method in brief:
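MDCK cells were exposed to three-fold dilutions of compound in MEM (top 300–400 μg mL-1) for 48 h at 36 °C in 5% CO2, then washed twice with PBS. MTT ([…] in PBS) was added for 1 h and formazan was dissolved in DMSO. OD was read at 535 nm. Triplicate wells per concentration; CC50 was taken from OD versus concentration.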
(Formazan colour is commonly taken as a measure of viable cells.)

A short description of series [4]: Cytotoxicity against African green monkey Vero cells assessed as reduction in cell viability after 4 days by neural red dye-based spectrophotometric method. Particulars: chlorocebus sabaeus. Put shortly: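 Vero cell monolayers in DMEM with 2% fetal serum were given serial dilutions of compound, with no virus added. After 4 days the cells were stained with neutral red for 2 h, unbound dye was washed out and the cells were lysed. OD was read at 490 nm. CC50 in μM was derived from the OD data; three independent experiments, mean ± 95% confidence interval.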

Another series has as its system Orthopoxvirus. The series is described as follows: Antiviral activity against Orthopoxvirus assessed as reduction in viral replication. In kind it is functional, organism-based.
The mark [5] stands for this setting: Influenza A virus, A/Puerto Rico/8/1934(H1N1), MDCK, read-out: IC50.
Setting [6] is: Orthopoxvirus vaccinia, Copenhagen, Vero, 96 h, read-out: IC50.

Experimental findings from ChEMBL document CHEMBL4368876, “Synthesis of d-(+)-camphor-based N-acylhydrazones and their antiviral activity” (Medchemcomm, 2018) are described below.

The IC50 is the midpoint of a concentration-inhibition curve. For `CC(N)C12CC3CC(CC(C3)C1)C2` (stereo not given) [RIMANTADINE], in the series with Influenza A virus (setting [5]), the IC50 came to 67 µM. Besides, in series [1], the selectivity ratio turned out to be 5.
By CC50 is commonly meant the concentration at which the toxic effect on the cells reaches its halfway point. Regarding `CC1(C)[C@@H]2CC[C@@]1(C)/C(=N/NC(=O)c1ccccc1)C2`, the selectivity ratio in series [2] came to 280; in series [1] it was 5. Moreover, the values for the IC50 with Vaccinia virus (setting [6]) and in the series on Influenza A virus (setting [5]) were 5.1 µM and 201 µM, respectively. In series [3], the CC50 at 48 h is > 1050 µM. Moreover, the CC50 at 96 h in series [4] was found to be 1430 µM.
`CC12C=CC3(O1)C(C(=O)N1CCSC13)C2C(=O)N/N=C1\C[C@H]2CC[C@]1(C)C2(C)C` (mixture of isomers): the IC50 entry in the series on Vaccinia virus (vero) was “Not Active”. Besides, in series [4], the half-maximal cytotoxic concentration (CC50) at 96 h was > 250 µM.
As to `CC12C=CC3(O1)C(C(=O)N1CCCOC13)C2C(=O)N/N=C1\C[C@H]2CC[C@]1(C)C2(C)C` (mixture of isomers), the half-inhibitory concentration (IC50) entry in the series on Vaccinia virus (vero) was “Not Active”; in the series with Influenza A virus (setting [5]), 481 µM. The CC50 at 48 h in series [3] is > 721 µM. For the same compound, the selectivity ratio in series [1] was 2. For the same compound, the CC50 at 96 h in series [4] was > 250 µM.
With `CCCC(=O)N/N=C1\C[C@H]2CC[C@]1(C)C2(C)C`, the selectivity ratio is 12 in series [2] and 2 in series [1]. Further, the figures for the 50% inhibitory concentration (IC50) in the series on Vaccinia virus (setting [6]) and in the series on Influenza A virus (setting [5]) were 69.8 µM and 794 µM, respectively. Moreover, the CC50 at 48 h in series [3] is > 1190 µM. Further, the cytotoxic concentration (CC50) at 96 h in series [4] turned out to be 854 µM.
Take `NC(=O)c1ncn([C@@H]2O[C@H](CO)[C@@H](O)[C@H]2O)n1` [RIBAVIRIN]: in series [3], the CC50 at 48 h is > 2130 µM. Besides, the half-inhibitory concentration (IC50) with Influenza A virus (setting [5]) stood at 30 µM. Also, in series [1], the selectivity ratio is 71.
Turning to `CC12C=CC3(CN(c4ccccc4)C(=O)C3C1C(=O)N/N=C1\C[C@H]3CC[C@]1(C)C3(C)C)O2` (mixture of isomers), the selectivity ratio was determined as 97 in series [2] and 12 in series [1]. In addition, the IC50 in the series on Vaccinia virus (setting [6]) was determined as 6.2 µM; with Influenza A virus (setting [5]), 22 µM. The 50% cytotoxic concentration (CC50) at 48 h in series [3] is 277 µM. The CC50 at 96 h in series [4] worked out at 600 µM.
`CC1(C)[C@@H]2CC[C@@]1(C)/C(=N/NC(=O)C(F)(F)F)C2`: the IC50 entry in the series on Vaccinia virus (vero) and with Influenza A virus was “Not Active” each time. Moreover, the CC50 at 48 h in series [3] was > 1080 µM. Besides, the half-maximal cytotoxic concentration (CC50) at 96 h in series [4] was > 250 µM.
Turning to `NC12CC3CC(CC(C3)C1)C2` [AMANTADINE], in the series on Influenza A virus (setting [5]), the IC50 worked out at 64 µM. Also, in series [1], the selectivity ratio worked out at 4.
Consider `CC12C=CC3(CN(Cc4ccccc4)C(=O)C3C1C(=O)N/N=C1\C[C@H]3CC[C@]1(C)C3(C)C)O2` (mixture of isomers), for which the IC50 result is “Not Active” with Vaccinia virus (vero) and > 72 µM in the series with Influenza A virus (setting [5]). In addition, the half-maximal cytotoxic concentration (CC50) at 48 h in series [3] was 227 µM. The selectivity ratio in series [1] amounted to 3. Besides, the 50% cytotoxic concentration (CC50) at 96 h in series [4] was > 250 µM.
Take `CC1(C)[C@@H]2CC[C@@]1(C)[C@H](OC(=O)CCN1CCOCC1)C2`: in the series with Orthopoxvirus, the 50% inhibitory concentration (IC50) was determined as 3.5 µM.
For `Nc1ccn(C[C@@H](CO)OCP(=O)(O)O)c(=O)n1` [CIDOFOVIR], the selectivity ratio in series [2] worked out at 12.
On to `CC1(C)[C@@H]2CC[C@@]1(C)/C(=N/NC(=O)c1ccco1)C2`, for which the selectivity ratio came to 7 in series [2] and 3 in series [1]. Also, the values for the IC50 in the series with Vaccinia virus (setting [6]) and in the series on Influenza A virus (setting [5]) were 38.7 µM and 325 µM, respectively. Further, the CC50 at 48 h in series [3] is 1090 µM. Also, the 50% cytotoxic concentration (CC50) at 96 h in series [4] stood at 285 µM.
In the case of `CC1(C)[C@@H]2CC[C@@]1(C)/C(=N/NC(=O)c1ccc(Br)cc1)C2`, the selectivity ratio in series [2] was 26; in series [1], 4. The IC50 in the series with Vaccinia virus (setting [6]) was determined as 11.1 µM; with Influenza A virus (setting [5]) it was 219 µM. Further, the cytotoxic concentration (CC50) at 48 h in series [3] was > 822 µM. Moreover, the 50% cytotoxic concentration (CC50) at 96 h in series [4] came out at 288 µM.
For the compound `CC(=O)N/N=C1\C[C@H]2CC[C@]1(C)C2(C)C`, the IC50 entry in the series with Vaccinia virus (vero) is on record as “Not Active”. For the same compound, in series [4], the half-maximal cytotoxic concentration (CC50) at 96 h is > 250 µM.
For the compound `CC1CCN(CC(=O)N[C@@H]2C[C@H]3CC[C@]2(C)C3(C)C)CC1`, in the series on Orthopoxvirus, the IC50 was 2.5 µM.
Regarding `CC12C=CC3(O1)C(C(=O)N1c4ccccc4SC13)C2C(=O)N/N=C1\C[C@H]2CC[C@]1(C)C2(C)C` (mixture of isomers), the half-inhibitory concentration (IC50) entry in the series on Vaccinia virus (vero) was “Not Active”; in the series with Influenza A virus (setting [5]), 36 µM. Also, the CC50 at 48 h in series [3] was 123 µM. Besides, the selectivity ratio in series [1] is 3. Besides, the CC50 at 96 h in series [4] is 67.2 µM.
Turning to `CC1(C)[C@@H]2CC[C@@]1(C)/C(=N/NC(=O)c1cccs1)C2`, the IC50 entry with Vaccinia virus (vero) and in the series on Influenza A virus was “Not Active” each time. The CC50 at 48 h in series [3] was 1030 µM. In series [4], the CC50 at 96 h amounted to 362 µM.
Take `CCN1CC23C=CC(O2)C(C(=O)N/N=C2\C[C@H]4CC[C@]2(C)C4(C)C)C3C1=O` (mixture of isomers): the IC50 result in the series on Vaccinia virus (vero) and in the series on Influenza A virus was “Not Active” each time. For the same compound, in series [3], the half-maximal cytotoxic concentration (CC50) at 48 h was found to be 775 µM. Besides, the CC50 at 96 h in series [4] is > 250 µM.
With `COCCN1CC23C=CC(O2)C(C(=O)N/N=C2\C[C@H]4CC[C@]2(C)C4(C)C)C3C1=O` (mixture of isomers), the concentration for half-maximal inhibition (IC50) result in the series with Vaccinia virus (vero) and with Influenza A virus was “Not Active” throughout. In series [3], the cytotoxic concentration (CC50) at 48 h was 719 µM. Moreover, the 50% cytotoxic concentration (CC50) at 96 h in series [4] is > 250 µM.
